Source: ChEMBL document CHEMBL1811758, “Inhibition of monoamine oxidase by C5-substituted phthalimide analogues” (Bioorg Med Chem, 2011)

Key:
[1] = species on record: Homo sapiens; assay: Selectivity index, ratio of Ki for human recombinant MAOA to Ki for human recombinant MAOB
Summary of the method: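 Recombinant human MAO-A and MAO-B from baculovirus-infected insect-cell microsomes. Kynuramine at 45 µM (A) or 30 µM (B) final, in 100 mM potassium phosphate pH 7.4 made isotonic with KCl. 37 °C for 20 min, stopped with NaOH; 4-hydroxyquinoline fluorescence read at ex 310/em 400 nm. IC50 from 9–10 concentrations, duplicate. Ki = IC50/(1+[S]/Km), Km 16.1 (A), 22.7 µM (B); ratio Ki(A)/Ki(B).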

[2] = biological target: T1, Amine oxidase [flavin-containing] A (Homo sapiens, UniProt P21397); assay: Inhibition of human recombinant MAOA expressed in insect cells using kynuramine substrate using Cheng and Prusoff equation by fluorescence spectroscopy
T1 sequence (P21397 whole entry): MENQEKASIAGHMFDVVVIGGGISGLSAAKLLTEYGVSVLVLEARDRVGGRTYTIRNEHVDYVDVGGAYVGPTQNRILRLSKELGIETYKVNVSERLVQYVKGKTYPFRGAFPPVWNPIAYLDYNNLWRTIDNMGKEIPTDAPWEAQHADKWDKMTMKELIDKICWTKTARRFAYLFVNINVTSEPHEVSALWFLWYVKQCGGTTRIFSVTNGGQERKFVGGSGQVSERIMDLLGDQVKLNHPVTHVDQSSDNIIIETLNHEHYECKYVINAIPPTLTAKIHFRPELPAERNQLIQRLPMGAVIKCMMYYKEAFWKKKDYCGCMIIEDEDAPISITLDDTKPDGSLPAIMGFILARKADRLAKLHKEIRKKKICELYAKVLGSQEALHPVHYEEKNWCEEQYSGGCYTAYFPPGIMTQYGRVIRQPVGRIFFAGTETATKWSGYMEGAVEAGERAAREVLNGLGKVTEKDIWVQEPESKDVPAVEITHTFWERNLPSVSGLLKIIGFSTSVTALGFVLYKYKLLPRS

[3] = biological target: T1, Amine oxidase [flavin-containing] A; assay: Inhibition of human recombinant MAOA expressed in insect cells using kynuramine substrate by fluorescence spectroscopy
[4] = biological target: T2, Amine oxidase [flavin-containing] B (Homo sapiens, UniProt P27338); assay: Inhibition of human recombinant MAOB expressed in insect cells using kynuramine substrate using Cheng and Prusoff equation by fluorescence spectroscopy
T2 sequence (P27338 whole entry): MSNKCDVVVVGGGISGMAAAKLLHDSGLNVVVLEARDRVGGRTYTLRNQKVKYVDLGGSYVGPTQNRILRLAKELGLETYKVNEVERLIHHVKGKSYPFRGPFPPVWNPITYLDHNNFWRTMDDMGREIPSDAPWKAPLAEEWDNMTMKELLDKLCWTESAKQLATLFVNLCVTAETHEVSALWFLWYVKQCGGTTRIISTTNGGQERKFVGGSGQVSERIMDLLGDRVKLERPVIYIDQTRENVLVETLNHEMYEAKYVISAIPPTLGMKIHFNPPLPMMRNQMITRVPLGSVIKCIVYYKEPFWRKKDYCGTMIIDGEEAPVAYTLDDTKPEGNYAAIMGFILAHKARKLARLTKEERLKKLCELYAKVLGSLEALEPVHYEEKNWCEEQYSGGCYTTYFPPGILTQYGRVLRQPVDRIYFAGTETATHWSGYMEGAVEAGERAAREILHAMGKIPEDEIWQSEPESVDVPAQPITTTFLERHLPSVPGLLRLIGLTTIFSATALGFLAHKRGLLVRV

[5] = biological target: T2, Amine oxidase [flavin-containing] B; assay: Inhibition of human recombinant MAOB expressed in insect cells using kynuramine substrate by fluorescence spectroscopy
[6] = biological target: T1, Amine oxidase [flavin-containing] A; assay: Inhibition of human recombinant MAOA expressed in insect cells using kynuramine substrate at 100 uM by fluorescence spectroscopy
Summary of the method: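 MAO-A (insect-cell microsomes) was incubated with kynuramine (45 µM final) for 20 min at 37 °C in isotonic phosphate buffer, pH 7.4, with inhibitor at a maximum tested concentration of 100 µM. The reaction was stopped with NaOH, and 4-hydroxyquinoline was read fluorometrically (ex 310/em 400 nm). Percent inhibition is the mean of duplicates.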

[7] = biological target: T2, Amine oxidase [flavin-containing] B; assay: Inhibition of human recombinant MAOB expressed in insect cells using kynuramine substrate at 100 uM by fluorescence spectroscopy
Summary of the method: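 Single-point MAO-B assay: inhibitor at a maximum of 100 µM, kynuramine 30 µM final, 20 min at 37 °C in isotonic 100 mM potassium phosphate, pH 7.4. NaOH was added to stop the reaction, and 4-hydroxyquinoline was measured by fluorescence (ex 310/em 400 nm). Duplicate determinations were made, with percent inhibition reported.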

[8] = biological target: T2, Amine oxidase [flavin-containing] B; assay: Reversible inhibition of human recombinant MAOB expressed in insect cells using kynuramine substrate by Lineweaver-Burk plot
Summary of the method: (§1)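 Initial MAO-B rates (0.015 mg/mL enzyme) were measured at kynuramine 15, 30, 60 and 90 µM, without inhibitor and with 0.625, 1.25 or 2.5 µM inhibitor. Incubation was 20 min at 37 °C in isotonic 100 mM potassium phosphate, pH 7.4, followed by NaOH stop. 4-Hydroxyquinoline fluorescence (ex 310/em 400 nm) was read, and Lineweaver–Burk plots were drawn.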

[9] = biological target: T2, Amine oxidase [flavin-containing] B; assay: Time dependent inhibition of human recombinant MAOB expressed in insect cells at 5 uM preincubated 0 to 60 mins before kynuramine substrate addition by fluorescence spectroscopy
Summary of the method: (§2)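 Enzyme (0.03 mg/mL) was preincubated with inhibitor for 0, 15, 30 or 60 min at 37 °C in isotonic 100 mM potassium phosphate, pH 7.4. Preincubation inhibitor was 13.42 µM for MAO-A and 5.00 µM for MAO-B. Kynuramine was then added (45 µM for MAO-A, 30 µM for MAO-B), giving final enzyme 0.015 mg/mL and final inhibitor 6.71 µM (A) or 2.5 µM (B). After 15 min at 37 °C and NaOH stop, 4-hydroxyquinoline fluorescence was read, in triplicate.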

[10] = biological target: T1, Amine oxidase [flavin-containing] A; assay: Time dependent inhibition of human recombinant MAOA expressed in insect cells at 13.42 uM preincubated 0 to 60 mins before kynuramine substrate addition by fluorescence spectroscopy; summary of the method: as §2
[11] = biological target: T1, Amine oxidase [flavin-containing] A; assay: Reversible inhibition of human recombinant MAOA expressed in insect cells using kynuramine substrate by Lineweaver-Burk plot
Summary of the method: (§3)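 Kynuramine at 15, 30, 60 and 90 µM; MAO-A at 0.015 mg/mL in the reaction; inhibitor at 0, 1.7, 3.4 and 6.8 µM. Reactions ran in isotonic potassium phosphate (100 mM, pH 7.4) at 37 °C for 20 min and were stopped with NaOH. Initial rates were read by 4-hydroxyquinoline fluorescence (ex 310/em 400 nm) and plotted double-reciprocally.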

[12] = biological target: T1, Amine oxidase [flavin-containing] A; assay: Competitive inhibition of human recombinant MAOA expressed in insect cells using kynuramine substrate by Lineweaver-Burk plot; summary of the method: as §3
[13] = biological target: T2, Amine oxidase [flavin-containing] B; assay: Competitive inhibition of human recombinant MAOB expressed in insect cells using kynuramine substrate by Lineweaver-Burk plot; summary of the method: as §1

| SMILES | Ratio Ki [1] | Ki [2] [nM] | IC50 [3] [nM] | Ki [4] [nM] | IC50 [5] [nM] | also measured |
| --- | --- | --- | --- | --- | --- | --- |
| O=C1c2ccccc2C(=O)N1c1ccccc1 [N-PHENYL-PHTHALIMIDE] | – | – | – | – | – | inhibition at 100 µM [6]: 10.5%; inhibition at 100 µM [7]: 50.3% |
| O=C1NC(=O)c2ccccc21 [PHTHALIMIDE] | – | – | – | – | 134000 | – |
| O=C1NC(=O)c2cc(Oc3ccccc3)ccc21 | 1 | 1540 | 5850 | 1070 | 2490 | inhibition (INH) [8]: Active; TDI [9]: Not Active; TDI [10]: Not Active; inhibition (INH) [11]: Active; inhibition (INH) [12]: Active; inhibition (INH) [13]: Active |
| O=C1NC(=O)c2cc(Oc3ccc(Br)cc3)ccc21 | 12 | 285 | 1080 | 24 | 55 | – |
| O=C1c2ccccc2C(=O)N1Cc1ccccc1 | – | – | – | – | – | inhibition (INH) ([6]; 100 µM): Not Active; inhibition at 100 µM [7]: 20.2% |

The remaining compounds from weak to strong by IC50 [5], led by results:

| Ratio Ki [1] | Ki [2] [nM] | IC50 [3] [nM] | Ki [4] [nM] | IC50 [5] [nM] | SMILES | also measured |
| --- | --- | --- | --- | --- | --- | --- |
| 21 | 460 | 1730 | 20 | 50 | O=C1NC(=O)c2cc(OCCCc3ccccc3)ccc21 | – |
| 120 | 2370 | 8990 | 20 | 46 | O=C1NC(=O)c2cc(OC/C=C/c3ccccc3)ccc21 | – |
| 17 | 200 | 920 | 10 | 33 | O=C1NC(=O)c2cc(Oc3ccc4ccccc4c3)ccc21 | – |
